pIC50: −log10 of the molar value. Values after ≈ are worked out from the molar mass of the structure shown. Active and inactive are the calls of the source. The calls are words filed in the database; no cut-off is given here.
Experiments:
Escherichia coli [1] = assay: Antibacterial activity against Escherichia coli ATCC 10536 assessed as diameter of inhibition zone at 200 ug per disc after 24 hrs by agar disc diffusion method; format: functional; conditions: ATCC 10536, 24 h, read-out: DIZ
Procedure, shortened: (§1)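 Agar disc diffusion. Compounds at 20 mg mL⁻¹ in DMSO, filter-sterilised. 100 µL of 10⁸ CFU mL⁻¹ bacteria spread on nutrient agar. 6 mm discs carried 10 µl (200 µg per disc), with DMSO discs as negative control. Incubation 24 h at 37 °C. Read-out is inhibition zone diameter, mean of 3 repeats (±1 mm).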

Proteus vulgaris [2] = assay: Antibacterial activity against Proteus vulgaris PTCC 1182 assessed as diameter of inhibition zone at 200 ug per disc after 24 hrs by agar disc diffusion method; format: functional; conditions: for zone of inhibition at 200 µg/disc: PTCC 1182, 24 h, read-out: DIZ; procedure, shortened: as §1
Cholinesterase = Cholinesterase (Equus caballus, UniProt P81908); assay: Inhibition of equine serum BChE using butyrylthiocholine iodide as substrate pretreated for 15 mins followed by substrate addition measured for 6 mins by Ellman's method; conditions: for pIC50: read-out: IC50
Procedure, shortened: (§2)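 Ellman spectrophotometric assay in 0.1 M phosphate buffer pH 8.0 with DTNB, 25 °C. AChE (electric eel, Type V-S) or BChE was preincubated 15 min with compound before adding acetylthiocholine iodide or butyrylthiocholine iodide, respectively. Absorbance change at 412 nm was read for 6 min. Five concentrations were tested in triplicate, corrected by a nonenzymatic blank, with a no-inhibitor reference.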

Candida albicans [3] = assay: Antifungal activity against Candida albicans ATCC 10231; format: functional
Candida albicans [4] = assay: Antifungal activity against Candida albicans ATCC 10231 assessed as diameter of inhibition zone at 200 ug per disc after 48 hrs by agar disc diffusion method; format: functional; conditions: ATCC 10231, 48 h, read-out: DIZ
Procedure, shortened: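 Yeast tested by agar disc diffusion. Compounds at 20 mg mL⁻¹ in DMSO, filter-sterilised. 6 mm discs carried 10 µl (200 µg per disc), with DMSO discs as negative control. Incubation 48 h at 30 °C. Zone diameter was averaged over 3 repeats (±1 mm).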

Shigella dysenteriae [5] = assay: Antibacterial activity against Shigella dysenteriae PTCC 1188 assessed as diameter of inhibition zone at 200 ug per disc after 24 hrs by agar disc diffusion method; format: functional; conditions: for zone of inhibition at 200 µg/disc: PTCC 1188, 24 h, read-out: DIZ; procedure, shortened: as §1
Staphylococcus aureus [6] = assay: Antibacterial activity against Staphylococcus aureus ATCC 29737; format: functional
Klebsiella pneumoniae [7] = assay: Antibacterial activity against Klebsiella pneumoniae ATCC 10031; format: functional
Aspergillus brasiliensis [8] = assay: Antifungal activity against Aspergillus brasiliensis PTCC 5011 assessed as diameter of inhibition zone at 200 ug per disc after 72 hrs by agar disc diffusion method; format: functional; conditions: PTCC 5011, 72 h, read-out: DIZ
Procedure, shortened: (§3)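 Agar disc diffusion against mold. Compounds at 20 mg mL⁻¹ in DMSO, filter-sterilised. 6 mm discs carried 10 µl (200 µg per disc), with DMSO discs as negative control. Incubation 72 h at 30 °C. Read-out is growth inhibition zone diameter, mean of 3 repeats (±1 mm).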

Proteus vulgaris [9] = assay: Antibacterial activity against Proteus vulgaris PTCC 1182; format: functional
Bacillus spizizenii [10] = assay: Antibacterial activity against Bacillus subtilis ATCC 6633 assessed as diameter of inhibition zone at 200 ug per disc after 24 hrs by agar disc diffusion method; format: functional; conditions: for zone of inhibition at 200 µg/disc: ATCC 6633, 24 h, read-out: DIZ; procedure, shortened: as §1
[11] = system: Staphylococcus epidermidis; assay: Antibacterial activity against Staphylococcus epidermidis ATCC 12228 assessed as diameter of inhibition zone at 200 ug per disc after 24 hrs by agar disc diffusion method; format: functional; conditions: for zone of inhibition at 200 µg/disc: ATCC 12228, 24 h, read-out: DIZ; procedure, shortened: as §1
[12] = biological target: Acetylcholinesterase (Electrophorus electricus) (UniProt O42275); assay: Inhibition of electric eel AChE using acetylthiocholine iodide as substrate pretreated for 15 mins followed by substrate addition measured for 6 mins by Ellman's method; procedure, shortened: as §2
Aspergillus brasiliensis [13] = assay: Antifungal activity against Aspergillus brasiliensis PTCC 5011; format: functional
[14] = system: Staphylococcus epidermidis; assay: Antibacterial activity against Staphylococcus epidermidis ATCC 12228; format: functional
Pseudomonas aeruginosa [15] = assay: Antibacterial activity against Pseudomonas aeruginosa ATCC 27853 assessed as diameter of inhibition zone at 200 ug per disc after 24 hrs by agar disc diffusion method; format: functional; conditions: ATCC 27853, 24 h, read-out: DIZ; procedure, shortened: as §1
Aspergillus niger [16] = assay: Antifungal activity against Aspergillus niger ATCC 16404; format: functional
Aspergillus niger [17] = assay: Antifungal activity against Aspergillus niger ATCC 16404 assessed as diameter of inhibition zone at 200 ug per disc after 72 hrs by agar disc diffusion method; format: functional; conditions: ATCC 16404, 72 h, read-out: DIZ; procedure, shortened: as §3
Escherichia coli [18] = assay: Antibacterial activity against Escherichia coli ATCC 10536; format: functional
Pseudomonas aeruginosa [19] = assay: Antibacterial activity against Pseudomonas aeruginosa ATCC 27853; format: functional
Staphylococcus aureus [20] = assay: Antibacterial activity against Staphylococcus aureus ATCC 29737 assessed as diameter of inhibition zone at 200 ug per disc after 24 hrs by agar disc diffusion method; format: functional; conditions: ATCC 29737, 24 h, read-out: DIZ; procedure, shortened: as §1
Shigella dysenteriae [21] = assay: Antibacterial activity against Shigella dysenteriae PTCC 1188; format: functional
Salmonella paratyphi [22] = assay: Antibacterial activity against Salmonella paratyphi A serotype ATCC 5702; format: functional, Salmonella enterica subsp. enterica serovar Paratyphi A
Bacillus spizizenii [23] = assay: Antibacterial activity against Bacillus subtilis ATCC 6633; format: functional
Salmonella paratyphi [24] = assay: Antibacterial activity against Salmonella paratyphi A serotype ATCC 5702 assessed as diameter of inhibition zone at 200 ug per disc after 24 hrs by agar disc diffusion method; format: functional, Salmonella enterica subsp. enterica serovar Paratyphi A; conditions: for zone of inhibition at 200 µg/disc: Salmonella enterica, ATCC 5702, 24 h, read-out: DIZ; procedure, shortened: as §1
Klebsiella pneumoniae [25] = assay: Antibacterial activity against Klebsiella pneumoniae ATCC 10031 assessed as diameter of inhibition zone at 200 ug per disc after 24 hrs by agar disc diffusion method; format: functional; conditions: for zone of inhibition at 200 µg/disc: ATCC 10031, 24 h, read-out: DIZ; procedure, shortened: as §1
[26] = Salmonella enterica subsp. enterica serovar Paratyphi A

Chain of Cholinesterase (P81908 whole entry): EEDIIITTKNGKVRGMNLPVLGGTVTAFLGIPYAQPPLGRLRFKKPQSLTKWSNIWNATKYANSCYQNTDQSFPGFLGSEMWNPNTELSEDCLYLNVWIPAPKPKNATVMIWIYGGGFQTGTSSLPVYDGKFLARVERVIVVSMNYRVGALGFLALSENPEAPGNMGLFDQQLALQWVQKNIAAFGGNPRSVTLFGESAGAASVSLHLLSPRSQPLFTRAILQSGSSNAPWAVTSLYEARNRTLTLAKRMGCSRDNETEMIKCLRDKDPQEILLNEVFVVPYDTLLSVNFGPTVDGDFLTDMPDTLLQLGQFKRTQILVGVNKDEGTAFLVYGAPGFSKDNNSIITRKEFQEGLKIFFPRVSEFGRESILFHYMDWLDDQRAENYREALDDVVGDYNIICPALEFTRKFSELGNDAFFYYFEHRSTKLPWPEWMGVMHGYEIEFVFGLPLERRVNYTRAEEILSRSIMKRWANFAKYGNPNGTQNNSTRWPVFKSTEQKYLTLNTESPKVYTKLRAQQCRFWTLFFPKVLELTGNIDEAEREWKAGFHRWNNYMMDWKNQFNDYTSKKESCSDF
Chain of Acetylcholinesterase (Electrophorus electricus) (O42275 24-633 limits assumed): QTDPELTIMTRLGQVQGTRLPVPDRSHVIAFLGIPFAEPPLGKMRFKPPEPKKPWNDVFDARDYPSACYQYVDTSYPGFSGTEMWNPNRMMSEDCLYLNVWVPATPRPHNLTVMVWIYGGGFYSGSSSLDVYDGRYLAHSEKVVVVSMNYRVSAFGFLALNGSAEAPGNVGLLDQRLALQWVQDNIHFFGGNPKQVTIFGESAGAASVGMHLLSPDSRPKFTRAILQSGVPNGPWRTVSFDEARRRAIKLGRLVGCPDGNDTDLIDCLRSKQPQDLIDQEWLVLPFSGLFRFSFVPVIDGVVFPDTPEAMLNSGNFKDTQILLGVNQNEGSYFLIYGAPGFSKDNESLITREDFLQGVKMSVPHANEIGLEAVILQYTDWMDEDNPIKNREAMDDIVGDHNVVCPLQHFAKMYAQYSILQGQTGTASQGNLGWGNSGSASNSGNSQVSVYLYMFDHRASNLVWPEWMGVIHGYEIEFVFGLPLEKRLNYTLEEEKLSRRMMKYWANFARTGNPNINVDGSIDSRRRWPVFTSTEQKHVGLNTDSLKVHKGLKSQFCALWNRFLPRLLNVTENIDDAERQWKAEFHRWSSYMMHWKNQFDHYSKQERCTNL

Row | Molecule | pIC50 (Cholinesterase) | MIC (Candida albicans [3]) | zone of inhibition at 200 µg/disc (Candida albicans [4]) | MIC (Staphylococcus aureus [6]) | MIC (Klebsiella pneumoniae [7]) | zone of inhibition at 200 µg/disc (Aspergillus brasiliensis [8]) | zone of inhibition at 200 µg/disc (Bacillus spizizenii [10]) | zone of inhibition at 200 µg/disc [11] | inhibition [12] | MIC (Aspergillus brasiliensis [13]) | MIC [14] | MIC (Aspergillus niger [16]) | zone of inhibition at 200 µg/disc (Aspergillus niger [17]) | MIC (Pseudomonas aeruginosa [19]) | zone of inhibition at 200 µg/disc (Staphylococcus aureus [20]) | MIC (Bacillus spizizenii [23]) | other results
1 | Fc1ccccc1C1CC(c2cc3cc(Br)ccc3o2)=Nc2ccccc2S1 (centres undefined) | 4.86 | 25 µg/mL (≈ 55.3 µM) | 13 mm | 5 µg/mL (≈ 11.1 µM) | inactive | < 6 mm | < 6 mm | 9 mm | inactive | inactive | 5 µg/mL (≈ 11.1 µM) | inactive | < 6 mm | 50 µg/mL (≈ 111 µM) | 10 mm | inactive | zone of inhibition at 200 µg/disc (Escherichia coli [1]): < 6 mm; zone of inhibition at 200 µg/disc (Proteus vulgaris [2]): < 6 mm; zone of inhibition at 200 µg/disc (Shigella dysenteriae [5]): < 6 mm; MIC (Proteus vulgaris [9]): inactive; zone of inhibition at 200 µg/disc (Pseudomonas aeruginosa [15]): 15 mm; MIC (Escherichia coli [18]): inactive; MIC (Shigella dysenteriae [21]): inactive; MIC (Salmonella paratyphi [22]; Salmonella enterica): 50 µg/mL (≈ 111 µM); zone of inhibition at 200 µg/disc (Salmonella paratyphi [24]): 11 mm; zone of inhibition at 200 µg/disc (Klebsiella pneumoniae [25]): < 6 mm
2 | c1ccc2c(c1)N=C(c1cc3ccccc3o1)CC(c1cccc3ccccc13)S2 (centres undefined) | 4.20 | 25 µg/mL (≈ 61.6 µM) | 14 mm | 5 µg/mL (≈ 12.3 µM) |  | < 6 mm | < 6 mm | 9 mm | inactive | inactive | 5 µg/mL (≈ 12.3 µM) | inactive | < 6 mm |  | 10 mm | inactive | 
3 | O=[N+]([O-])c1ccc2oc(C3=Nc4ccccc4SC(c4ccccc4F)C3)cc2c1 (centres undefined) | 4.66 | 0.125 µg/mL (≈ 0.299 µM) | 19 mm | 2.5 µg/mL (≈ 5.97 µM) | inactive | < 6 mm | < 6 mm | 10 mm | inactive | inactive | 5 µg/mL (≈ 11.9 µM) | inactive | < 6 mm | inactive | 17 mm | inactive | zone of inhibition at 200 µg/disc (Escherichia coli [1]): 12 mm; zone of inhibition at 200 µg/disc (Proteus vulgaris [2]): 23 mm; zone of inhibition at 200 µg/disc (Shigella dysenteriae [5]): < 6 mm; MIC (Proteus vulgaris [9]): 0.125 µg/mL (≈ 0.299 µM); zone of inhibition at 200 µg/disc (Pseudomonas aeruginosa [15]): < 6 mm; MIC (Escherichia coli [18]): 50 µg/mL (≈ 119 µM); MIC (Shigella dysenteriae [21]): inactive; MIC (Salmonella paratyphi [22]; [26]): inactive; zone of inhibition at 200 µg/disc (Salmonella paratyphi [24]): < 6 mm; zone of inhibition at 200 µg/disc (Klebsiella pneumoniae [25]): < 6 mm
4 | COc1ccc(C2CC(c3cc4ccccc4o3)=Nc3ccccc3S2)cc1 (centres undefined) | 5.40 |  |  |  |  |  |  |  | inactive |  |  |  |  |  |  |  | 
5 | O=[N+]([O-])c1ccc2oc(C3=Nc4ccccc4SC(c4cccc5ccccc45)C3)cc2c1 (centres undefined) | 4.26 | 2.5 µg/mL (≈ 5.55 µM) | 13 mm | 0.25 µg/mL (≈ 0.555 µM) | 50 µg/mL (≈ 111 µM) | < 6 mm | 15 mm | 30 mm | inactive | inactive | 0.25 µg/mL (≈ 0.555 µM) | inactive | < 6 mm | inactive | 20 mm | 0.125 µg/mL (≈ 0.277 µM) | zone of inhibition at 200 µg/disc (Escherichia coli [1]): < 6 mm; zone of inhibition at 200 µg/disc (Proteus vulgaris [2]): < 6 mm; zone of inhibition at 200 µg/disc (Shigella dysenteriae [5]): < 6 mm; MIC (Proteus vulgaris [9]): inactive; zone of inhibition at 200 µg/disc (Pseudomonas aeruginosa [15]): < 6 mm; MIC (Escherichia coli [18]): inactive; MIC (Shigella dysenteriae [21]): inactive; MIC (Salmonella paratyphi [22]; Salmonella enterica): 50 µg/mL (≈ 111 µM); zone of inhibition at 200 µg/disc (Salmonella paratyphi [24]): 11 mm; zone of inhibition at 200 µg/disc (Klebsiella pneumoniae [25]): 11 mm
6 | GENTAMICIN |  |  |  |  | 0.25 µg/mL |  |  |  |  |  |  |  |  | inactive |  |  | inhibition zone (IZ) (Proteus vulgaris [2]): 23 mm; inhibition zone (IZ) (Shigella dysenteriae [5]): 18 mm; inhibition zone (IZ) (Bacillus spizizenii [10]): 21 mm; inhibition zone (IZ) [11]: 35 mm; inhibition zone (IZ) (Salmonella paratyphi [24]; [26]): 21 mm; inhibition zone (IZ) (Klebsiella pneumoniae [25]): 22 mm
7 | COc1ccccc1C1CC(c2cc3ccccc3o2)=Nc2ccccc2S1 (centres undefined) | 5.32 |  |  |  |  |  |  |  | inactive |  |  |  |  |  |  |  | 
8 | Cc1ccc(C2CC(c3cc4cc(Br)ccc4o3)=Nc3ccccc3S2)cc1 (centres undefined) | 5.07 |  |  |  |  |  |  |  | inactive |  |  |  |  |  |  |  | 
9 | COc1ccccc1C1CC(c2cc3cc(Br)ccc3o2)=Nc2ccccc2S1 (centres undefined) | 5.74 |  |  |  |  |  |  |  | inactive |  |  |  |  |  |  |  | 
10 | O=[N+]([O-])c1ccc2oc(C3=Nc4ccccc4SC(c4ccccc4)C3)cc2c1 (centres undefined) |  |  |  |  |  |  |  |  | inactive |  |  |  |  |  |  |  | IC50 (Cholinesterase): Not Active
11 | Oc1ccc(C2CC(c3cc4cc(Br)ccc4o3)=Nc3ccccc3S2)cc1 (centres undefined) | 5.19 |  |  |  |  |  |  |  | inactive |  |  |  |  |  |  |  | 
12 | COc1cccc2cc(C3=Nc4ccccc4SC(c4ccc(O)cc4)C3)oc12 (centres undefined) | 5.39 |  |  |  |  |  |  |  | inactive |  |  |  |  |  |  |  | 

— ChEMBL document CHEMBL4118244, “Design, synthesis and biological evaluation of benzofuran appended benzothiazepine derivatives as inhibitors of butyrylcholinesterase and antimicrobial agents” (Bioorg Med Chem, 2018)
